Screens (PubChem)
L major viab: reduces viability of Leishmania major promastigotes; resazurin fluorescence viability; inhibition, % at 10 µM; 200,000 compounds, 9% hits; in the data active = inhibition above about 50%;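 note: promastigotes grown with compound for 44 hours at 28 °C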
HSF-1 act: increases HSF-1 driven luciferase reporter signal | NIH3T3-HGL HSF-1 luciferase reporter, MG132, 8 h; 100% = twice DMSO control signal | activation, % at 9 µM | 300,000 compounds, 1.7% hits;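 active = mean replicate activation of at least 50% with a set share of replicates each reaching 50%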;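 note: 0% = median of the neutral control wells and 100% = twice that signal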
Hsp70 activator: Hsp70 transcriptional activation, primary screen; activation, % at 10 µM; 200,000 compounds, 0.04% hits; AID 1203; HeLa Hsp70 promoter luciferase reporter, luminescence; scaled: vehicle 0, proteasome-inhibitor control 100%;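 active = activation above the mean across all tested compounds plus 3 SD, cutoff set per campaign, cut at about 5.5% in these data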;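 note: 100% = MG132 at 30 µM as the positive control and 0% = DMSO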
T cruzi inh: T. cruzi replication inhibition. AID 1885. inhibition, % (no concentration beside the values). 300,000 compounds, 1.4% hits. T. cruzi beta-gal in NIH3T3, luminescence, 90 h;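 active = mean inhibition across valid replicates above about 55%, limit read from the data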;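 note: signal also drops with host cell toxicity which is not excluded here; 0% = plate median of DMSO wells and 100% = zero luminescence signal; higher percent means less beta-gal luminescence so fewer parasites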
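Incubation – ≥90 h infection period, 3 h prior cell attachment · System – NIH/3T3 fibroblasts plus reporter T. cruzi · Doses – compound pinned at 50 nL/well, DMSO · Read-out basis – percent inhibition of parasite-derived β-gal signal · Signal – luminescent β-galactosidase signal after 60 min lysis · Also added – 5000 T. cruzi trypomastigotes/well · Medium – Low-serum DMEM with 2% FBS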
HSF1 inhib: HSF1 inhibition; NIH3T3-HGL HSE-luciferase, MG132-induced, luminescence 8 h; active compounds read low; activity change, negative = inhibition, % at 7.5 µM (by protocol); 300,000 compounds, 0.77% hits;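 active = more than half of replicate wells show activity change below -50%, luminescence cut by over half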;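 note: luciferase reports HSF-1 transcriptional activity via heat shock element; 0% = median of DMSO wells and -100% = zero luminescence signal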
* marks the source's active call; other numbers are inactive results; · = no result given. The sample as a whole holds a higher share of hits than the screen did.

SMILES | L major viab | HSF-1 act | Hsp70 activator | T cruzi inh | HSF1 inhib
CCC(C)(C)NC(=O)CN(C(=O)CCC(=O)Nc1ccccn1)c1ccc(F)c(Cl)c1 | 90* | -16 | 0 | 2 | 1
Cn1c(=O)c2c(ncn2CC(=O)OCC(=O)Nc2cc(Cl)ccc2Cl)n(C)c1=O | -6 | 12 | 0 | -1 | -5
Nc1cc[n+](CC(=O)c2ccc3c(c2)OCCO3)cc1 | 78* | 3 | 0 | 12 | -5
CCN(C(=O)CSc1ncccn1)C1CCS(=O)(=O)C1 (configuration not stated) | · | -11 | · | -7 | -8
Cc1cccc(NS(=O)(=O)c2cc(C(=O)N3CCCCCC3)ccc2C)c1 | · | -3 | · | 16 | 2
Cc1onc(-c2ccccc2Cl)c1C(=O)Nc1ccc(OCC(=O)N2CCOCC2)cc1 | 1 | -87 | 0 | -5 | -85*
COc1ccc(C(=O)Nc2ccc3ccccc3c2)c(OC)c1 | · | 37 | · | 3 | 5
O=C(c1ccccc1)c1ccc(NCCCn2ccnc2)c([N+](=O)[O-])c1 | · | 6 | · | 56* | 3
O=C1c2ccccc2C(Nc2ccccc2)N1Cc1ccc2c(c1)OCO2 (configuration not stated) | · | 7 | · | -1 | 15
COc1ccc(-c2coc3cc(OC)cc(O)c3c2=O)cc1 | -5 | 56* | 0 | -8 | 21
COc1ccc(-n2ncc3c(N4CCN(Cc5ccccc5)CC4)ncnc32)cc1 | 67* | 13 | 0 | 15 | -12
CCN1CCCC1CNC(=O)C(=O)Nc1ccccc1 (configuration not stated) | -5 | 5 | 1 | -2 | 15
CCN1c2ccccc2-c2nc3ccccc3n2C1c1cccs1 (configuration not stated) | 96* | 24 | 0 | -1 | 7
COc1ccc(C2=NN(c3ccccc3)C(c3ccc(OC)c(OC)c3)C2)cc1 (configuration not stated) | · | 71* | · | 26 | 39
CC(=O)NC(C(=O)N1CCC(c2nc3ccccc3s2)CC1)C(C)C (configuration not stated) | · | -7 | · | 1 | -2
CC[C@H](C)[C@@H]1NC(=O)c2cc([N+](=O)[O-])cc(I)c2SC[C@@H](C(N)=O)NC(=O)[C@H](CCCCN)NC1=O | -5 | · | 0 | · | ·
C/C(=N\Nc1ccccc1[N+](=O)[O-])c1ccccc1O | · | 33 | · | 0 | 34
Cc1cccc(N2CCN(C(=O)C3CCN(S(=O)(=O)c4c(C)noc4C)CC3)CC2)c1C | · | 5 | · | -6 | -5
CC(C)=NNc1nc(-c2ccccc2)cs1 | 89* | 1 | 0 | 11 | -2
COc1ccc(OC)c(NC(=O)Cn2nc(C)c3ccccc3c2=O)c1 | · | -4 | · | -8 | -9
Clc1ccc(OCc2nnc(-c3ccccc3Br)o2)cc1 | -8 | 44 | 0 | -10 | 15
O=C(CC1(CC2=NS(=O)(=O)c3ccccc3N2)CCCC1)NCCc1ccccc1 | · | 10 | · | 36 | 4
Cc1ccc(S(=O)(=O)N(C)c2ccc(C(=O)NCCc3ccccc3)cc2)cc1 | · | 21 | · | 15 | 8
CCC(=O)N1CCc2cc(S(=O)(=O)Nc3ccccc3C)ccc21 | · | 14 | · | -4 | -2
O=C(O)C(C(O)c1ccc([N+](=O)[O-])cc1)[n+]1ccccc1 (configuration not stated) | · | -15 | · | -3 | 3
SMILES | L major viab | HSF-1 act | Hsp70 activator | T cruzi inh | HSF1 inhib
O=S1(=O)CC=C(CSC(=S)NC2CCS(=O)(=O)C2)C1 (configuration not stated) | 76* | 6 | 0 | -9 | -2
Cc1cc(C)c2c(N)c(C(=O)c3cccc(Cl)c3)sc2n1 | 100* | 13 | 0 | 38 | -3
O=C(CN1CCN(S(=O)(=O)N2CCCCCC2)CC1)Nc1ccc(Br)cc1 | · | 8 | · | 10 | 6
Clc1ccc(-c2nc(/C=N/N3CCOCC3)c3ccccn23)cc1 | 8 | 53* | 0 | 6 | 10
COc1cc2c(cc1NC(=O)CN(C)Cc1ccc(OC)c(OC)c1)oc1ccccc12 | 28 | 18 | 0 | 50 | 6
COc1ccc(NS(=O)(=O)c2cccc(NC(=O)c3ccc(Cl)nc3)c2)cc1 | 61* | -8 | 0 | -41 | -5
COc1cc(/C=C/C(=O)c2ccc(F)cc2)cc(OC)c1OC | 100* | 31 | 1 | 7 | 16
Cc1ccc(C)c(N(CC(=O)NCc2ccc3c(c2)OCO3)C(=O)CCC(=O)Nc2ccccn2)c1 | 56* | 18 | 0 | 11 | 1
C=C(C(=O)c1ccccc1)C(C)C(=C)C(=O)c1ccccc1 | 100* | 79* | 0 | -9 | 59
Clc1ccc(C(c2nnnn2C2CCCC2)N2CCN(c3nc4ccccc4s3)CC2)cc1 (configuration not stated) | 97* | 15 | 0 | 45 | 5
O=C(NCCc1ccccc1)c1ccc2c(c1)OCCO2 | · | -69 | · | -6 | -66*
Cn1c(-c2ccc(F)cc2)cnc1NCc1cc2c(cc1[N+](=O)[O-])OCO2 | 99* | -1 | 0 | 26 | 2
O=C(Cn1nnc2ccccc2c1=O)N[C@@H](Cc1ccccc1)C(=O)O | · | -4 | · | -16 | -6
S=c1[nH]nc(-c2ccc3ncccc3c2)n1-c1ccc2c(c1)OCCO2 | 91* | -7 | 0 | 13 | -4
O=C(NCC(c1cccnc1)N1CCN(c2ccccc2)CC1)c1ccco1 (configuration not stated) | 89* | 4 | 0 | 65* | 0
O=C1N(Cc2cccc(Cl)c2)C[C@@H]2C[C@@H](c3cccc4cccnc34)N3CCC[C@@]123 | 39 | 2 | 0 | 12 | -4
CC(C)(C)OC(=O)N1Cc2ccccc2C[C@H]1C(=O)NCC(=O)NC1CCCCC1 | · | -8 | · | 15 | -6
CCOc1ccc(-n2cc(C(=O)Nc3cccc(Cl)c3)c3cc(OC)c(OC)cc3c2=O)cc1 | 42 | -11 | -1 | 64* | 3
Cc1nn2c(N3CCN(C)CC3)cc(C(C)(C)C)nc2c1-c1ccccc1 | · | 8 | · | 67* | 1
Cc1ccc(S(=O)(=O)c2cn(Cc3ccc(F)cc3)c3cc4c(cc3c2=O)OCO4)cc1 | 13 | 43 | 0 | 16 | 9
O=C(Nc1ccccc1)c1ccc(NCCc2ccccc2)c([N+](=O)[O-])c1 | -8 | -19 | 0 | -6 | -21
Cc1ccc(-n2cc(CN3CCN(c4ccccn4)CC3)c(-c3ccc(F)cc3)n2)cc1 | 29 | -10 | 0 | 43 | -4
CC(=O)Nc1ccc(S(=O)(=O)N(C)CC(=O)OCC(=O)N2CC(C)OC(C)C2)cc1 (configuration not stated) | · | -6 | · | -14 | -6
